Screening results as filed in PubChem BioAssay.
A selection: hits, their analogues and other compounds. The true share with any hit is near 2.5%.
SIRT5 block: SIRT5 desuccinylase inhibitors, primary screen, biochemical, fluorescence imaging, single point, set 5. hit rate 1.1% among 330,000. NAD-dependent protein deacylase sirtuin-5, mitochondrial (Homo sapiens), Q9NXA8. inhibition, % at 15 µM. Purified SirT5, succinyl-peptide AMC, trypsin-coupled fluorescence; in the data active means inhibition above about 15%
Target sequence (Q9NXA8 whole entry, looked up): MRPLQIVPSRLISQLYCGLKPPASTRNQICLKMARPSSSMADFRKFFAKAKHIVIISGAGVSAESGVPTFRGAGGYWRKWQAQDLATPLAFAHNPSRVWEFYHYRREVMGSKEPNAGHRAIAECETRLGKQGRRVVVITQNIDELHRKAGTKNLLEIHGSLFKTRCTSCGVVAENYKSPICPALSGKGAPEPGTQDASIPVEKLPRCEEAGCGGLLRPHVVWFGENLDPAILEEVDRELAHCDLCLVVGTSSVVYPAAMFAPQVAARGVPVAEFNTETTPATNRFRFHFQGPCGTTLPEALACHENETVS
FGF22 binding: binders of human FGF22 protein, primary screen, FGF22 synaptogenesis inhibitor project, biophysical, thermal shift, single point; Fibroblast growth factor 22 (Homo sapiens), Q9HCT0; recombinant FGF22 thermal shift, SYPRO orange fluorescence; percent of sucrose octasulfate shift, DMSO zero; activity (Tm shift, normalised), % at 9.99 µM; hit rate 1.5% among 340,000; AID 651658, 2012;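 active means mean Tm shift, scaled 0 neutral to 100 positive control, at about 1.3% or above, every replicate too, limit read from the data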
Target sequence (Q9HCT0 whole entry, looked up): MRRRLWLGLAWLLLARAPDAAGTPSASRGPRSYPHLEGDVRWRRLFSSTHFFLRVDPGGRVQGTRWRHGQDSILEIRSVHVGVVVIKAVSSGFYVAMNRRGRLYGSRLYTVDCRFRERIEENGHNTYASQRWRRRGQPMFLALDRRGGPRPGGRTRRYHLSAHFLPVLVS
E-selectin induc: E-selectin induction in HUVECs, primary screen, imaging, HUVEC, immunofluorescence imaging, single point; normalized: neutral wells 0, TNF-alpha wells 100; activation, % at 7.58 µM; hit rate 0.37% among 260,000; AID 686992, 2013;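 active means mean E-selectin-positive cell signal at least 10% of the positive control, reached in at least 60% of replicates, without over 20% cell loss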
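Test system – human umbilical vein endothelial cells (HUVEC), E-selectin induction · Input – 3,000 HUVEC seeded per well · Buffer or medium – EGM-2, gelatin · Compound dosing – single-point compound dose · Detection – immunofluorescence imaging · Measure – percent E-selectin-positive cells · Controls – TNF-alpha high, DMSO low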
miR122 inh: miR-122 Renilla sensor signal increase in Huh7, primary screen, miR-122 inhibitor project, cell-based, single point, plate reader; hit rate 0.3% among 340,000; Huh7 miR-122 Renilla luciferase sensor, 48 h; neutral wells = 0, positive control = 100; AID 602342, 2012; activation (reporter increase), % at 12.5 µM;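 active means mean replicate activation score at least 90 and every replicate individually at or above 90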;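 further: higher luciferase means less miR-122 activity so hits act as miR-122 inhibitors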
S100A4 MyoIIA: inhibitors of S100A4-myosin IIA peptide binding, primary screen, biochemical, fluorescence polarization, TAMRA-MyoIIA peptide. Protein S100-A4 (Homo sapiens), P26447. inhibition, % at 10.7 µM. hit rate 0.14% among 360,000;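 active means mean inhibition of at least 70% across replicates, with every replicate also reaching that level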
Target sequence (P26447 whole entry, looked up): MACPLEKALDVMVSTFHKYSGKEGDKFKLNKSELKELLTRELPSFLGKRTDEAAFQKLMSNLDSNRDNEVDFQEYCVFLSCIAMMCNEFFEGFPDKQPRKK
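Test system – S100A4 monomer (human) · Compound – single-point compound testing · Schedule – 5 min incubation before reading · Probe or stimulus – TAMRA-labelled myosin IIA heavy-chain peptide probe, 5 nM · Benchmarks – neutral control DMSO, positive control TFP · Medium – Calcium-containing HEPES buffer, pH 7.2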
Of the large screens only hits and unclear results are named; the others gave an inactive call; ! = not confirmed by another sample.

COc1ccc2c3c([nH]c2c1)[C@H](CO)NCC31CN(C(=O)Nc2ccc3c(c2)OCO3)C1	none (no result: FGF22 binding, miR122 inh)
CCOC(=O)[C@@H]1[C@H]2COc3cc(OC)ccc3[C@@H]2N2C(=O)N(c3ccc(F)cc3)C(=O)[C@]12C	FGF22 binding 44.4 (no result: miR122 inh)
CCCC(=O)N1CCC2(CC1)CN(Cc1cccnc1)[C@@H](CO)c1[nH]c3cc(OC)ccc3c12	none (no result: miR122 inh)
CCOc1ccccc1NC(=O)COC(=O)CC(C)(C)CC1=NS(=O)(=O)c2ccccc2N1	SIRT5 block 18.2 (no result: E-selectin induc)
Cc1c(NC(=O)COC(=O)C2(c3ccccc3F)CCCC2)c(=O)n(-c2ccccc2)n1C	FGF22 binding 43 (no result: E-selectin induc, miR122 inh)
COc1ccccc1CSc1nc2c(c(=O)n(C)c(=O)n2C)n1C	E-selectin induc 48
C[C@H](CO)N1C[C@H](C)[C@H](CN(C)S(C)(=O)=O)Oc2c(NS(C)(=O)=O)cccc2C1=O	E-selectin induc 64
O=Nc1c(-c2ccccc2)cc2ccccn12	FGF22 binding 43.1 (no result: E-selectin induc)
COc1ccccc1C#Cc1ccc([C@@H]2[C@H]3CN(C(=O)C4CC4)CCCCN3[C@H]2CO)cc1	none (no result: E-selectin induc)
Cc1nnc(SCC(=O)N(C)C2CCCCC2)s1	FGF22 binding 44
CCCNC(=O)N1CC2(CN(S(=O)(=O)c3ccc(OC)cc3)C2)c2c(n(C)c3cc(OC)ccc23)[C@H]1CO	SIRT5 block 16.0 (no result: miR122 inh)
CCOC(=O)[C@@H]1[C@H]2COc3cc(OC)ccc3[C@@H]2N2C(=O)N(c3cccc(C)c3)C(=O)[C@]12C	S100A4 MyoIIA 87.2 (no result: SIRT5 block)
CCCNC(=O)N[C@@H]1C=C[C@@H](CC(=O)NC2CCC2)O[C@H]1CO	none (no result: miR122 inh)
CC(Oc1ccc(Cl)cc1)c1ccnn1S(=O)(=O)c1ccc(Cl)cc1 (centres undefined)	miR122 inh 110.8 (no result: SIRT5 block, FGF22 binding, E-selectin induc, S100A4 MyoIIA)
O=C(NC1CCCC1)C(c1ccc(F)cc1)N(C(=O)c1csnn1)c1ccccc1F (centres undefined)	none (no result: E-selectin induc, miR122 inh)
CCCN1CCC(=O)N([C@H](CSc2ccc(OC)cc2)c2ccccc2)CC1	SIRT5 block 21.1 (no result: E-selectin induc)
CC(C)NC(=O)N(C)C[C@@H]1Oc2ccc(NS(=O)(=O)c3ccc(Cl)cc3)cc2CC(=O)N([C@H](C)CO)C[C@H]1C	none
O=C(NC1CCCCC1)[C@@H]1[C@@H](CO)[C@@H]2Cn3c(cccc3=O)[C@H]1N2CC1CCCCC1	SIRT5 block 19 (no result: FGF22 binding, miR122 inh)
CN(C)C(=O)C[C@@H]1C[C@@H]2c3cc(NC(=O)C4CCC4)ccc3O[C@@H]2[C@@H](CO)O1	none (no result: FGF22 binding)
COc1ccc2c(COC(=O)CC3Sc4ccccc4NC3=O)cc(=O)oc2c1 (centres undefined)	FGF22 binding 44 (no result: E-selectin induc, miR122 inh)
NC(=O)CSc1nccn1Cc1ccc2c(c1)OCO2	none (no result: miR122 inh)
COc1ccc(/C=N/NC(=O)c2c(C)nnn2-c2nonc2N)cc1OC	FGF22 binding 43 (no result: E-selectin induc)
C[C@H](CO)N1C[C@H](C)[C@@H](CN(C)C(=O)NC2CCCCC2)Oc2ccc(NS(=O)(=O)c3ccccc3)cc2C1=O	E-selectin induc 49.4!
C[C@@H]1CN([C@H](C)CO)C(=O)c2cc(NC(=O)Cn3cnnn3)ccc2O[C@@H]1CN(C)S(=O)(=O)c1ccccc1	E-selectin induc 60
O=[N+]([O-])c1cccc(/C=C/c2ccccn2)c1	SIRT5 block 24 (no result: E-selectin induc)
Cc1cc(C)c(S(N)(=O)=O)c(C)c1N(C)S(=O)(=O)c1ccccc1	none
CCc1c(C)nc(SCC(=O)N2CCN(c3ccccc3)CC2)[nH]c1=O	FGF22 binding 44 (no result: E-selectin induc)
COC1CCN(Cc2cn(Cc3ccccc3)nc2-c2cc3ccccc3o2)CC1	none
CC(C)NC(=O)Nc1ccc2c(c1)CC(=O)N([C@H](C)CO)C[C@@H](C)[C@H](CN(C)Cc1ccccc1)O2	none (no result: SIRT5 block)
COC(=O)C[C@@H]1CC[C@H]2[C@H](COc3ccc(NC(=O)c4cccc(Cl)c4)cc3C(=O)N2C)O1	none (no result: miR122 inh)
CO[C@H]1CN(C)C(=O)c2cc(NC(=O)c3ccc(F)cc3)ccc2OC[C@@H](C)N(C(=O)CC2CC2)C[C@H]1C	none (no result: SIRT5 block, FGF22 binding, S100A4 MyoIIA)
Cc1ccc(S(=O)(=O)N2[C@@H](c3ccccc3)C(C(=O)O)=CC[C@H]2c2ccc(Cl)cc2)cc1	SIRT5 block 26 (no result: miR122 inh)
Cn1c(=O)c2c(nc(CCc3ccccc3)n2C)n(C)c1=O	none (no result: SIRT5 block, miR122 inh)
C[C@H](CO)N1C[C@H](C)[C@H](CN(C)S(=O)(=O)c2ccccc2)Oc2ccc(NC(=O)Nc3ccc4c(c3)OCO4)cc2CC1=O	SIRT5 block 16.2
C[C@H](CO)N1C[C@H](C)[C@H](CN(C)S(=O)(=O)c2cccs2)Oc2ccc(NC(=O)Nc3ccc(F)cc3)cc2C1=O	none (no result: E-selectin induc)
CCN(CCn1cccn1)C(=O)CC1C(=O)NCCN1Cc1cc(OC)cc(OC)c1 (centres undefined)	FGF22 binding 44.2 (no result: E-selectin induc, miR122 inh)
O=C(Nc1cccnc1)c1cc(-c2ccccc2)on1	none (no result: SIRT5 block, FGF22 binding, E-selectin induc, S100A4 MyoIIA)
COC(=O)c1cn(-c2cccc(N)c2)nn1	none (no result: E-selectin induc, miR122 inh)
CO[C@H]1CN(C)C(=O)c2cc(NC(=O)NC(C)C)ccc2OC[C@@H](C)N(Cc2cncnc2)C[C@@H]1C	none (no result: SIRT5 block, FGF22 binding, S100A4 MyoIIA)
Cc1noc(C)c1NC(=O)Nc1ccc2c(c1)CC(=O)N([C@H](C)CO)C[C@H](C)[C@H](CN(C)S(=O)(=O)c1ccccc1)O2	E-selectin induc 47.5
CC(=O)c1ccc(NS(=O)(=O)c2cc3c(cc2C)N(C)CCO3)cc1	none (no result: E-selectin induc)
Cc1ccccc1OCCSc1nc2ccccc2n1CCC(=O)O	none (no result: E-selectin induc)
COC(=O)C[C@H]1CC[C@H]2[C@H](COc3ccc(NC(=O)Nc4ccc(C#N)cc4)cc3C(=O)N2C)O1	none
C[C@@H]1CCCCO[C@H](CN(C)C(=O)c2ccncc2)[C@@H](C)CN([C@@H](C)CO)C(=O)c2cc(N(C)C)ccc2O1	none (no result: SIRT5 block, FGF22 binding, S100A4 MyoIIA)
COCC(=O)N1CC2(CCN(Cc3ccccc3Cl)CC2)c2c([nH]c3cc(OC)ccc23)[C@H]1CO	S100A4 MyoIIA 85 (no result: miR122 inh)
CC(=O)c1ccc(NS(=O)(=O)c2ccc3c(c2)N(C)CCO3)cc1	miR122 inh 134.4 (no result: E-selectin induc)
Cc1ccccc1-c1ccc(C2[C@@H]3CN(Cc4ccc5c(c4)OCO5)C[C@H]2N3)cc1 (some centres undefined)	none (no result: SIRT5 block, miR122 inh, S100A4 MyoIIA)
CC(C)CC#Cc1ccc2c(c1)O[C@H](CN(C)C(=O)c1ccccc1)[C@@H](C)CN([C@@H](C)CO)S2(=O)=O	E-selectin induc inconclusive
O=C(O)c1ccc(Cn2cc(C(F)(F)F)ccc2=O)cc1	FGF22 binding 43.1 (no result: E-selectin induc)
CC(NC(=O)CSCc1ccc(Br)cc1)c1ccccc1 (centres undefined)	none (no result: FGF22 binding, E-selectin induc)
O=C1COc2ccc(C(=O)COC(=O)Cc3ccc(Cl)cc3)cc2N1	none
Cc1ccc(S(=O)(=O)Nc2ccc3c(c2)C(=O)N([C@@H](C)CO)C[C@@H](C)[C@@H](CN(C)C(=O)Nc2ccc(C(F)(F)F)cc2)OCCCC[C@@H](C)O3)cc1	SIRT5 block 15
C[C@H](CO)N1C[C@H](C)[C@@H](CN(C)C(=O)Cc2cccnc2)Oc2cc(C3=CCCCC3)ccc2S1(=O)=O	none
